Test results: ChEMBL document CHEMBL1125673, “Synthesis and antiretrovirus properties of 5'-isocyano-5'-deoxythymidine, 5'-isocyano-2',5'-dideoxyuridine, 3'-azido-5'-isocyano-3',5'-dideoxythymidine, and 3'-azido-5'-isocyano-2',3',5'-trideoxyuridine” (J Med Chem, 1991)
pEC50: −log10 of the molar value. Values after ≈ are worked out from the molar mass of the structure shown.

Legend:
[1] = test system: Human immunodeficiency virus 1; test: Concentration of compound required to inhibit HIV-1 replication in MT-4 cells by 50%; type: functional, organism-based; conditions: Human immunodeficiency virus 1, MT4
Procedure, shortened: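 HIV-1 strain HTLV-III_B infection of human MT-4 lymphocytes; EC50 is the compound concentration that inhibits virus-induced cytopathogenicity by 50%.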

[2] = test system: MT4; test: Concentration of compound required to reduce MT-4 cells viability by 50%.; type: functional; conditions: Homo sapiens
Procedure, shortened: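 Uninfected human MT-4 lymphocyte cultures exposed to compound; CC50 is the concentration that lowers cell viability by 50%.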

[3] = Minimal inhibitory concentration was measured as compound concentration that causes a microscopically visible alteration of C3H cell morphology.; type: functional; conditions: Mus musculus
Procedure, shortened: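 C3H murine embryo fibroblasts exposed to compound and examined by microscope; the minimal inhibitory concentration is the lowest level giving a visible change in cell morphology.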

[4] = test system: C3H/3T3; test: Concentration of compound required to inhibit […] MSV-induced transformation of C3H/3T3 cells by 50%.; type: functional, cell-based; conditions: Mus musculus
Procedure, shortened: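 Moloney murine sarcoma virus (MSV) infection of murine embryo fibroblast C3H/3T3 cells; EC50 is the compound concentration that inhibits MSV-induced cell transformation by 50%.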

Row | SMILES | pEC50 [1] | CC50 [2] [µM] | MIC [3] [µM] | pEC50 [4]
1 | [C-]#[N+]C[C@H]1OC(n2ccc(=O)[nH]c2=O)C[C@H]1O (stereo partly specified) | < 3.70 | 125 | 3.2 (≈ 0.759 µg/mL) | < 5.49
2 | [C-]#[N+]C[C@H]1OC(n2cc(C)c(=O)[nH]c2=O)C[C@H]1N=[N+]=[N-] (stereo partly specified) | < 4.40 | 122 |  | 
3 | Cc1cn([C@H]2C[C@H](N=[N+]=[N-])[C@@H](CO)O2)c(=O)[nH]c1=O [ZIDOVUDINE] | 8.40 | 20 | > 400 | 7.70
4 | [C-]#[N+]C[C@H]1OC(n2ccc(=O)[nH]c2=O)C[C@H]1N=[N+]=[N-] (stereo partly specified) | < 4.40 | 104 |  | 
5 | [C-]#[N+]C[C@H]1OC(n2cc(C)c(=O)[nH]c2=O)C[C@H]1O (stereo partly specified) | < 3.70 | 144 | 3.2 (≈ 0.804 µg/mL) | < 5.49
